# Test results: ChEMBL document CHEMBL6109036, “Azo derivatives of monoterpenes as anti-Helicobacter pylori agents: from synthesis to structure-based target investigation” (RSC Med Chem, 2025)
# What was measured:
# Format in all cases: functional
# Helicobacter pylori [1] = assay: Bactericidal activity against Helicobacter pylori NCTC 11637 measured after 72 hrs of incubation under microaerophilic conditions by modified broth dilution method; settings: read-out: MBC99.9
# Procedure, shortened: (§1)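 H. pylori (NCTC 11637, F1, 23, F4). Wells with no visible growth in the MIC assay spotted (10 μL) onto Skirrow agar. Plates incubated 72 h at 37 °C, microaerophilic, 100% humidity. MBC = concentration killing 99.9% of the initial inoculum. Triplicate, on at least three different days.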
# Helicobacter pylori [2] = assay: Anti-bacterial activity against Helicobacter pylori Clinical isolate F1 measured after 72 hrs incubation by modified broth dilution method
# Helicobacter pylori [3] = assay: Anti-bacterial activity against Helicobacter pylori Clinical isolate 23 measured after 72 hrs incubation by modified broth dilution method
# Helicobacter pylori [4] = assay: Anti-bacterial activity against Helicobacter pylori measured after 72 hrs incubation by modified broth dilution method
# Helicobacter pylori [5] = assay: Anti-bacterial activity against Helicobacter pylori NCTC 11637 measured after 72 hrs incubation by modified broth dilution method
# Helicobacter pylori [6] = assay: Bactericidal against Helicobacter pylori Clinical isolate F4 measured after 72 hrs of incubation under microaerophilic conditions by modified broth dilution method; settings: read-out: MBC99.9; procedure, shortened: as §1
# Helicobacter pylori [7] = assay: Bactericidal against Helicobacter pylori measured after 72 hrs of incubation under microaerophilic conditions by modified broth dilution method
# Procedure, shortened: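 Wells with no visible growth in the MIC assay spotted (10 μL) onto Skirrow agar. Plates incubated 72 h at 37 °C, microaerophilic, 100% humidity. Triplicate, on at least three different days.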
# Helicobacter pylori [8] = assay: Bactericidal activity against Helicobacter pylori Clinical isolate F1 measured after 72 hrs of incubation under microaerophilic conditions by modified broth dilution method; settings: read-out: MBC99.9; procedure, shortened: as §1
# Helicobacter pylori [9] = assay: Anti-bacterial activity against Helicobacter pylori Clinical isolate F4 measured after 72 hrs incubation by modified broth dilution method
# Helicobacter pylori [10] = assay: Bactericidal activity against Helicobacter pylori Clinical isolate 23 measured after 72 hrs of incubation under microaerophilic conditions by modified broth dilution method; settings: read-out: MBC99.9; procedure, shortened: as §1
MIC (Helicobacter pylori [2]) [µg/mL],MIC (Helicobacter pylori [3]) [µg/mL],MIC50 (Helicobacter pylori [4]) [µg/mL],MIC90 (Helicobacter pylori [4]) [µg/mL],MIC (Helicobacter pylori [5]) [µg/mL],MIC (Helicobacter pylori [9]) [µg/mL],SMILES,MBC (Helicobacter pylori [1]) [µg/mL],MBC (Helicobacter pylori [6]) [µg/mL],MBC90 (Helicobacter pylori [7]) [µg/mL],MBC (Helicobacter pylori [8]) [µg/mL],MBC (Helicobacter pylori [10]) [µg/mL],"MBC (Helicobacter pylori [7]; Helicobacter pylori, read-out: MBC99.9) [µg/mL]"
4,8,4,8,8,4,COc1ccc(/N=N/c2cc(C)c(O)cc2C(C)C)cc1,8,4,8,4,8,
64,128,64,128,128,64,Cc1ccc(C(C)C)c(O)c1 [THYMOL],128,64,,64,128,128
4,0.064,0.064,256,0.064,> 256,CC[C@H]1OC(=O)[C@H](C)[C@@H](O[C@H]2C[C@@](C)(OC)[C@@H](O)[C@H](C)O2)[C@H](C)[C@@H](O[C@@H]2O[C@H](C)C[C@H](N(C)C)[C@H]2O)[C@](C)(OC)C[C@@H](C)C(=O)[C@H](C)[C@@H](O)[C@]1(C)O [CLARITHROMYCIN],0.064,256,,8,0.064,
8,32,16,32,16,16,COc1cc(C=O)cc(/N=N/c2ccc(Br)cc2)c1O,16,16,32,8,32,
4,4,4,4,4,2,Cc1cc(/N=N/c2ccccc2Cl)c(C(C)C)cc1O,4,2,4,4,4,
128,128,128,> 128,> 128,128,COc1ccc(/N=N/c2cc(C(C)C)c(O)c(/N=N/c3ccc(OC)cc3)c2C)cc1,> 128,> 128,>128,> 128,> 128,
0.064,0.016,0.016,0.064,0.016,0.064,CC1(C)S[C@@H]2[C@H](NC(=O)[C@H](N)c3ccc(O)cc3)C(=O)N2[C@H]1C(=O)O [AMOXICILLIN],0.016,0.064,0.064,0.064,0.016,
128,64,64,128,128,64,COc1ccc(/N=N/c2cc(C(C)C)c(OC(C)=O)cc2C)cc1,128,128,128,128,64,
128,> 128,128,> 128,> 128,128,COc1ccc(/N=N/c2cc(C(C)C)c(OC)cc2C)cc1,> 128,128,>128,> 128,> 128,
> 128,> 128,> 128,> 128,128,> 128,C=CCc1cc(/N=N/c2cccc3ccccc23)c(O)c(OC)c1,128,> 128,>128,> 128,> 128,

SMILES,MIC (Helicobacter pylori [2]) [µg/mL],MIC (Helicobacter pylori [3]) [µg/mL],MIC50 (Helicobacter pylori [4]) [µg/mL],MIC90 (Helicobacter pylori [4]) [µg/mL],MIC (Helicobacter pylori [5]) [µg/mL],MIC (Helicobacter pylori [9]) [µg/mL],MBC (Helicobacter pylori [1]) [µg/mL],MBC (Helicobacter pylori [6]) [µg/mL],MBC90 (Helicobacter pylori [7]) [µg/mL],MBC (Helicobacter pylori [8]) [µg/mL],MBC (Helicobacter pylori [10]) [µg/mL],"MBC (Helicobacter pylori [7]; Helicobacter pylori, read-out: MBC99.9) [µg/mL]"
C=CCc1ccc(O)c(OC)c1 [EUGENOL],64,64,64,64,32,64,64,64,64,128,64,
